Data as given in ChEMBL document CHEMBL1153581, “Synthesis, antiviral and anticancer activity of some novel thioureas derived from N-(4-nitro-2-phenoxyphenyl)-methanesulfonamide” (Eur J Med Chem, 2009).
Values after ≈ are worked out from the molar mass of the structure shown.

Key:
[1] = tested on: HeLa; test: Cytotoxicity against human HeLa cells assessed as change in cell morphology; assay type: functional
In short: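 The minimum cytotoxic concentration (MCC) is the concentration causing a microscopically detectable alteration of cell morphology in the uninfected host cell culture.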

[2] = tested on: Human alphaherpesvirus 1; test: Antiviral activity against HSV1 KOS infected in HEL cells assessed as protection against virus-induced cytopathogenicity; assay type: functional; settings: Human alphaherpesvirus 1, KOS
[3] = tested on: Human alphaherpesvirus 2; test: Antiviral activity against Herpes simplex virus 2 infected in HEL cells assessed as protection against in virus-induced cytopathogenicity; assay type: functional
[4] = tested on: Vesicular stomatitis virus; test: Antiviral activity against sVesicular stomatitis virus infected in HEL cells assessed as protection against virus-induced cytopathogenicity; assay type: functional
[5] = tested on: Human alphaherpesvirus 1; test: Antiviral activity against acyclovir-resistant thymidine kinase-deficient HSV1 KOS infected in human HEL cells assessed as protection against virus-induced cytopathogenicity; assay type: functional; settings: Human alphaherpesvirus 1, KOS
[6] = tested on: Vesicular stomatitis virus; test: Antiviral activity against Vesicular stomatitis virus infected in human HeLa cells assessed as protection against virus-induced cytopathogenicity; assay type: functional
[7] = tested on: Coxsackievirus B4; test: Antiviral activity against Coxsackievirus B4 infected in human HeLa cells assessed as protection against virus-induced cytopathogenicity; assay type: functional; settings: Enterovirus B
[8] = tested on: Respiratory syncytial virus; test: Antiviral activity against RSV infected in human HeLa cells assessed as protection against virus-induced cytopathogenicity; assay type: functional
[9] = tested on: Human respirovirus 3; test: Antiviral activity against Parainfluenza-3 virus infected in african green monkey Vero cells assessed as protection against virus-induced cytopathogenicity; assay type: functional
[10] = tested on: Mammalian orthoreovirus 1; test: Antiviral activity against Reovirus 1 infected in african green monkey Vero cells assessed as protection against virus-induced cytopathogenicity; assay type: functional
[11] = tested on: Sindbis virus; test: Antiviral activity against Sindbis virus infected in african green monkey Vero cells assessed as protection against virus-induced cytopathogenicity; assay type: functional
[12] = tested on: Coxsackievirus B4; test: Antiviral activity against Coxsackievirus B4 infected in african green monkey Vero cells assessed as protection against virus-induced cytopathogenicity; assay type: functional; settings: Enterovirus B
[13] = tested on: Punta Toro virus; test: Antiviral activity against Punta Toro virus infected in african green monkey Vero cells assessed as protection against virus-induced cytopathogenicity; assay type: functional
[14] = Cytotoxicity against HEL cells assessed as change in cell morphology; assay type: cell-based; settings: human
In short: (§1)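 HEL cell cultures examined under the microscope. Minimal cytotoxic concentration (MCC) is the concentration that causes a microscopically detectable alteration of cell morphology. Compounds were tested at subtoxic concentrations alongside the antiviral tests.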

[15] = Cytotoxicity against african green monkey Vero cells assessed as change in cell morphology; assay type: cell-based; settings: chlorocebus sabaeus
In short: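 Vero cell cultures were used for the broad-spectrum antiviral screen. The MCC endpoint is the lowest concentration that causes a microscopically detectable alteration of cell morphology. Activity was called when 5 × MIC < MCC.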

[16] = tested on: Human betaherpesvirus 5; test: Antiviral activity against Cytomegalovirus AD169 infected in HEL cells assessed as reduction in virus plaque formation; assay type: functional, organism-based; settings: Human betaherpesvirus 5, AD169, HEL
In short: (§2)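 Plaque reduction in HEL cells against CMV (AD-169, Davis) or VZV (TK⁺ OKA, TK⁻ 07/1), using a virus input of 20 PFU. EC50 is the concentration that reduced plaque formation by 50%.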

[17] = tested on: Cytomegalovirus; test: Antiviral activity against Cytomegalovirus Davis infected in HEL cells assessed as reduction in virus plaque formation; assay type: functional, organism-based; settings: Human betaherpesvirus 5, Davis; in short: as §2
[18] = tested on: Human alphaherpesvirus 3; test: Antiviral activity against Varicella Zoster Virus OKA infected in HEL cells assessed as reduction in virus plaque formation; assay type: functional, organism-based; settings: Human alphaherpesvirus 3, OKA; in short: as §2
[19] = tested on: Human alphaherpesvirus 3; test: Antiviral activity against thymidine kinase deficient Varicella Zoster Virus 07/1 infected in HEL cells assessed as reduction in virus plaque formation; assay type: functional, organism-based; settings: Human alphaherpesvirus 3, 07/1, HEL; in short: as §2
[20] = Cytotoxicity against Cytomegalovirus infected HEL cells assessed as change in cell morphology; assay type: cell-based; settings: human; in short: as §1
[21] = Cytotoxicity against Cytomegalovirus infected HEL cells assessed as reduction in cell growth; assay type: cell-based; settings: human
[22] = Cytotoxicity against Varicella Zoster Virus infected human […] cells assessed as change in cell morphology; assay type: cell-based
[23] = Cytotoxicity against Varicella Zoster Virus infected human […] cells assessed as reduction in cell growth; assay type: cell-based
[24] = tested on: Human immunodeficiency virus 2; test: Antiviral activity against HIV-2 ROD infected human MT4 cells assessed as protection against virus-induced cytopathogenicity; assay type: functional, organism-based; settings: Human immunodeficiency virus 2, ISOLATE ROD
In short: (§3)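 HIV-1 (IIIB) or HIV-2 (ROD) infection of MT-4 cells, scored as protection against virus-induced cytopathicity. IC50 was derived from protection.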

[25] = tested on: Human immunodeficiency virus 1; test: Antiviral activity against HIV-1 3B infected human MT4 cells assessed as protection against virus-induced cytopathogenicity; assay type: functional, organism-based; settings: Human immunodeficiency virus 1, 3B; in short: as §3
[26] = Cytotoxicity against HIV-1 3B infected human MT4 cells; assay type: cell-based; settings: HIV-1 3B-infected MT4 cells

| Structure (SMILES) | MCC [1] [µg/mL] | MIC50 [2] [µg/mL] | MIC50 [3] [µg/mL] | MIC50 [4] [µg/mL] | MIC50 [5] [µg/mL] | MIC50 [6] [µg/mL] | MIC50 [7] [µg/mL] | MIC50 [8] [µg/mL] | MIC50 [9] [µg/mL] | MIC50 [10] [µg/mL] | MIC50 [11] [µg/mL] | MIC50 [12] [µg/mL] | MIC50 [13] [µg/mL] | MCC [14] [µg/mL] | MCC [15] [µg/mL] | EC50 [16] [µg/mL] | EC50 [17] [µg/mL] | IC50 [24] [µg/mL] | IC50 [25] [µg/mL] | CC50 [26] [µg/mL] | also measured |
| --- | --- | --- | --- | --- | --- | --- | --- | --- | --- | --- | --- | --- | --- | --- | --- | --- | --- | --- | --- | --- | --- |
| CCCNC(=S)Nc1ccc(NS(C)(=O)=O)c(Oc2ccccc2)c1 | 200 | > 40 | > 40 | > 40 | > 40 | > 40 | > 40 | 40 (≈ 105 µM) | > 8 | > 8 | > 8 | > 8 | > 8 | 200 | 40 | 54.7 (≈ 144 µM) | 54.7 (≈ 144 µM) | > 89.3 | > 89.3 | 89.3 (≈ 235 µM) | EC50 [18]: > 20 µg/mL; EC50 [19]: > 20 µg/mL; CC50 [20]: > 100 µg/mL; CC50 [21]: 56 µg/mL (≈ 148 µM); CC50 [22]: 100 µg/mL (≈ 263 µM); CC50 [23]: 56 µg/mL (≈ 148 µM) |
| CNC(=S)Nc1ccc(NS(C)(=O)=O)c(Oc2ccccc2)c1 | > 100 | > 100 | > 100 | > 100 | > 100 | 100 (≈ 285 µM) | > 100 | > 100 | > 100 | > 100 | > 100 | > 100 | > 100 | > 100 | > 100 |  |  | > 125 | > 125 | > 125 |  |
| CS(=O)(=O)Nc1ccc(NC(=S)NCCc2ccccc2)cc1Oc1ccccc1 | 40 | > 8 | > 8 | > 8 | > 8 | > 8 | > 8 | > 8 | > 1.6 | > 1.6 | > 1.6 | > 1.6 | > 1.6 | 40 | 8 | > 20 | > 20 | > 20.8 | > 20.8 | 20.8 (≈ 47.1 µM) | EC50 [18]: > 20 µg/mL; EC50 [19]: > 20 µg/mL; CC50 [20]: 100 µg/mL (≈ 226 µM); CC50 [21]: 48 µg/mL (≈ 109 µM); CC50 [22]: ≥ 100 µg/mL; CC50 [23]: 48 µg/mL (≈ 109 µM) |
| CS(=O)(=O)Nc1ccc(NC(=S)NC2CCCCC2)cc1Oc1ccccc1 | 40 | > 8 | > 8 | > 8 | > 8 | > 8 | > 8 | > 8 | > 1.6 | > 1.6 | > 1.6 | > 1.6 | > 1.6 | 40 | 8 | > 4 | > 4 | > 35.3 | > 35.3 | 35.3 (≈ 84.1 µM) | EC50 [18]: > 20 µg/mL; EC50 [19]: > 0.8 µg/mL; CC50 [20]: 20 µg/mL (≈ 47.7 µM); CC50 [21]: 33.6 µg/mL (≈ 80.1 µM); CC50 [22]: ≥ 4 µg/mL; CC50 [23]: 82.4 µg/mL (≈ 196 µM) |
| C=CCNC(=S)Nc1ccc(NS(C)(=O)=O)c(Oc2ccccc2)c1 | 200 | > 40 | > 40 | > 40 | > 40 | > 40 | > 40 | 40 (≈ 106 µM) | ≥ 24 | > 40 | > 40 | > 40 | > 40 | 200 | 200 | 54.7 (≈ 145 µM) | 54.7 (≈ 145 µM) | > 12.8 | > 87.2 | 101 (≈ 269 µM) | EC50 [18]: 58.5 µg/mL (≈ 155 µM); EC50 [19]: 49 µg/mL (≈ 130 µM); CC50 [20]: > 100 µg/mL; CC50 [21]: 82.4 µg/mL (≈ 218 µM); CC50 [22]: > 100 µg/mL; CC50 [23]: 82.4 µg/mL (≈ 218 µM) |
| CS(=O)(=O)Nc1ccc(NC(=S)NCCc2ccc(Cl)cc2)cc1Oc1ccccc1 | 100 | > 100 | > 100 | > 100 | > 100 | > 20 | > 20 | > 20 | > 20 | > 20 | > 20 | > 20 | > 20 | > 100 | 100 |  |  | > 14.8 | > 14.8 | 14.8 (≈ 31.2 µM) |  |
| CS(=O)(=O)Nc1ccc(NC(=S)NCc2ccccc2)cc1Oc1ccccc1 | 40 | > 8 | > 8 | > 8 | > 8 | > 8 | > 8 | > 8 | > 8 | > 8 | > 8 | > 8 | > 8 | 40 | 40 | > 4 | > 4 | > 18.3 | 20.1 (≈ 47.1 µM) | 61.6 (≈ 144 µM) | EC50 [18]: > 4 µg/mL; EC50 [19]: > 4 µg/mL; CC50 [20]: 20 µg/mL (≈ 46.8 µM); CC50 [21]: 45.2 µg/mL (≈ 106 µM); CC50 [22]: 20 µg/mL (≈ 46.8 µM); CC50 [23]: 45.2 µg/mL (≈ 106 µM) |
